# Source: PubChem BioAssay
# SR-BI DiI inh – mouse SR-BI HDL lipid transfer inhibition; inhibition, % at 12.5 µM; hit rate 0.96% among 320,000; ldlA[mSR-BI] CHO cells, DiI-HDL uptake fluorescence, 3 h; Q61009; AID 488896;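 active = mean replicate inhibition of at least 70% and a set share of replicates each scoring 70 or more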;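 also: 0% = median of neutral control wells and 100% = median of positive control wells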
# Target sequence (Q61009 whole entry, looked up): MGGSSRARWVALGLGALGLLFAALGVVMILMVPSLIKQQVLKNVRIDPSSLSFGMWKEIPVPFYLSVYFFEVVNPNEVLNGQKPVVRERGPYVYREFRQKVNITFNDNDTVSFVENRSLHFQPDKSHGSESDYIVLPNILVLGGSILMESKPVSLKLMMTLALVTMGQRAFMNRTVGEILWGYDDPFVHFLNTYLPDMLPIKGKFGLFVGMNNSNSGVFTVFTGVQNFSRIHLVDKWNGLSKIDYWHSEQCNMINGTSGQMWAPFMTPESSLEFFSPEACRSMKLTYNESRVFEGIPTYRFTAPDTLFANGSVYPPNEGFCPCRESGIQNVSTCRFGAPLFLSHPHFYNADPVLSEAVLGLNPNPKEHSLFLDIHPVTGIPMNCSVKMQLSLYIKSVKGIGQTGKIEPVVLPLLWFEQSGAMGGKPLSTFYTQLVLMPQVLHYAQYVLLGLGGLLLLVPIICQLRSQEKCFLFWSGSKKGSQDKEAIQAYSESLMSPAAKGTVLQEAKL
# AHR act – activators of human aryl hydrocarbon receptor; AID 2796; AHR-responsive luciferase reporter cells, luminescence; hit rate 2.5% among 320,000; P35869; activation, % at 5 µM; in the data active = activation above about 47%;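 also: 0% = vehicle wells and 100% = reference agonist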
# SR-BI DiI-HDL act – SR-BI HDL lipid transfer activation; activation, % at 12.5 µM; hit rate 0.096% among 320,000; CHO ldlA[mSR-BI] cells, DiI-HDL uptake fluorescence, 3 h; 100 = double the neutral-control signal;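 active = mean replicate activation of at least 60% and every replicate at or above 60%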;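 also: 0% = median plate neutral-control signal and 100% = twice that signal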
#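 Material – SR-BI-overexpressing, LDLR-lacking CHO cells · Medium – BSA-supplemented, HEPES-buffered Ham's F12, pH 7.4 · Doses – single concentration · Times – compound with DiI-HDL co-incubation, 3 h at 37 °C · Measured by – bottom-read fluorescence, 550/595 nm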
# GAA850 FXN act – activators of GAA850 frataxin (FXN) promoter. HEK293 lucGAA850 FXN promoter luciferase reporter, 24 h; percent of 10 µM SAHA response. activation, % at 6 µM. hit rate 0.56% among 360,000;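 active = activation above the average of all compounds screened plus 3 SD, cutoff fixed separately per campaign, cut at about 7.5% in these data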;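 also: 0% = DMSO wells and 100% = 10 µM SAHA wells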
# GASC-1 inh – human JMJD2C demethylase inhibition; GST-JMJD2C(1-420) H3K9me3 demethylation, DELFIA europium; inhibition, % at 2.35 µM; hit rate 0.069% among 330,000;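 active = more than half of a compound's replicate wells show inhibition beyond 50%, single wells judged on their own value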;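 also: signal counts dimethyl H3K9 product captured on neutravidin plate; 0% = median of DMSO wells and 100% = 0.3 times that DMSO median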
# Starred values were filed as active, the others as inactive; i = inactive; . = not tested or not shown. Rows were chosen to be rich in hits. Some 3.7% of all compounds tested hit in one or more screens of this group.
SMILES,SR-BI DiI inh,AHR act,SR-BI DiI-HDL act,GAA850 FXN act,GASC-1 inh
CCc1ccc(N=c2c([N+](=O)[O-])nn(-c3ccccc3)n2O)cc1,15.3,30.6,-15.3,1.7,-20.7
O=C(Nc1cccnc1)c1ccc(NS(=O)(=O)c2cc([N+](=O)[O-])ccc2Cl)cc1,26.8,3.6,-26.8,1.5,5.5
Cc1ccc(S(=O)(=O)N2CCOCC2)cc1C(=O)OCC(=O)NC1CCCC1,4.7,-0.3,-4.7,-0.4,2.5
CC(NC(=O)C1CCC(C(=O)NC(C)c2ccccc2)CC1)c1ccccc1 (stereo not drawn),-6.1,-0.4,6.1,2.9,0.0
COc1ccc2oc(=O)c(/C(C)=N/Nc3nc(-c4cc(C)ccc4C)cs3)cc2c1,7.1,5.0,-7.0,-0.2,-13.1
CCOC(CNC(=O)CN1C(=O)COc2ccc(S(=O)(=O)N3CC(C)CC(C)C3)cc21)OCC (stereo not drawn),-24.9,1.6,24.9,1.8,-15.3
CCNC(=O)NC(=O)COC(=O)CCCSc1nc2ccccc2s1,-35.7,0.2,35.7,-4.7,2.7
Cc1cc(C)nc(Nc2ncc(O)n2-c2ccc(C)c(Cl)c2)n1,0.6,57.1*,-0.6,3.1,.
COc1ccc(C(=O)NC(C)c2ccc(-n3ccnc3)cc2)c(OC)c1 (stereo not drawn),22.5,54.1*,-22.5,-1.5,2.3
Clc1ccccc1-c1nnc2sc(-c3ccc4c(c3)OCO4)nn12,-15.0,56.1*,15.0,-1.3,4.2
CC(=O)Nc1sc(C)c(C)c1C(=O)Nc1ccc(C)cc1,4.2,9.2,-4.2,1.4,7.4
COc1ccc(C)c2sc(NC(=O)CCS(=O)(=O)c3ccccc3)nc12,22.3,52.3*,-22.3,1.2,25.6
O=C1CCC(C(=O)N(CCO)Cc2ccccc2)CN1CC1CCCCC1 (stereo not drawn),-23.9,1.1,23.9,2.6,9.9
COc1ccc(C(=O)Nc2ccc3[nH]ncc3c2)cc1OC,32.0,47.6*,-32.0,4.5,-4.0
CCC(C)(C)C1CCC(=NNc2nc3ccccc3[nH]2)CC1 (stereo not drawn),-9.3,49.6*,9.3,1.4,7.8
COc1ccc(NC(=O)CSc2nnc(-c3ccccn3)n2N)cc1Cl,16.8,73.1*,-16.8,-1.3,1.6
O=C(Nc1ccc2c(c1)OCCO2)c1ccc2ccccc2n1,13.0,51.8*,-13.0,4.5,.
CCOc1ccc(-c2csc(NC(=O)CSC3=NC(=O)CN3C(C)=O)n2)c2ccccc12,16.6,10.8,-16.6,1.3,0.6
CCOc1cccc(C(=O)N/N=C/c2coc3ccccc3c2=O)c1,-11.5,5.2,11.5,1.6,3.3
O=C(Nc1ccccc1)n1ccc(-c2ccc(-n3ccnc3)cc2)n1,.,83.3*,.,.,-1.7
COc1ccc(CCNc2ncnc3sccc23)cc1OC,13.9,-12.5,-13.9,-5.8,-14.1
Cc1ccc(C(=O)Nc2ccc3c(c2)nc2n3CCSC2)cc1,27.5,-7.0,-27.5,1.6,3.1
COc1cccc(-c2nnc3sc(-c4ccccc4)nn23)c1,19.7,-10.0,-19.7,3.8,-2.3
CC1Oc2ccccc2OC1(O)c1ccc2ccccc2n1 (stereo not drawn),-0.9,51.4*,0.9,0.2,-3.8
O=C(NC(=S)Nc1cc(-c2nc3ccccc3[nH]2)ccc1Cl)c1ccc2c(c1)OCO2,38.4,83.6*,-38.4,1.5,15.8
SMILES,SR-BI DiI inh,AHR act,SR-BI DiI-HDL act,GAA850 FXN act,GASC-1 inh
CC1Oc2ccccc2OC1(O)c1ccccn1 (stereo not drawn),2.6,-1.1,-2.6,0.5,2.2
Cc1ccc2[nH]c(C(=O)N3CCOCC3)cc2c1,-18.1,2.5,18.1,1.1,6.3
O=C(Nc1ccc(OC(F)(F)F)cc1)c1ccc2ccccc2n1,3.5,47.3*,-3.5,3.0,8.1
O=c1[nH]nc(SCCS(=O)(=O)c2ccc(F)cc2)n1-c1ccccc1,.,-0.7,.,1.1,-1.8
C/C(=N\NC(=O)c1cc(-c2cccnc2)nc2ccccc12)c1ccccc1O,106.7*,14.4,-106.6,-5.2,-35.4
Cc1ccc(C)n1-c1ccc(C(=O)NN=C2CCCC2)cc1,19.7,-0.1,-19.7,1.1,4.6
Cc1ccc2c(C(=O)CN3CCN(C(=O)c4ccco4)CC3)c(C)[nH]c2c1,21.0,53.3*,-21.0,2.7,3.6
COc1cccc(NC(=O)c2nnn(Cc3ccc(Br)cc3F)c2N)c1,-2.8,54.2*,2.8,1.4,1.7
COc1ccc(/C=C/C(=O)N(C)Cc2cccs2)cc1S(=O)(=O)N1CCOCC1,13.9,1.1,-13.9,-0.8,-4.5
COc1ccc(-c2cc(-c3ccccc3)nc(NN)n2)cc1OC,16.3,65.4*,-16.3,1.6,-1.0
CCNC(=S)N(CCc1ccccc1C)Cc1cc2cc(OC)c(OC)cc2[nH]c1=O,15.0,57.1*,-15.0,-2.7,-7.7
CCOC(=O)CN1CC23C=CC(O2)C(C(=O)Nc2ccc4c(c2)OCO4)C3C1=O (stereo not drawn),-10.9,70.4*,10.9,2.6,2.5
